According to ChEMBL document CHEMBL1240347, “MK-7009, a potent and selective inhibitor of hepatitis C virus NS3/4A protease” (Antimicrob Agents Chemother, 2010):

Tests used:
Hepatitis C virus [1] = test: Antiviral activity against Hepatitis C virus containing NS3/4a ps41 sequence by transient cell-base protease activity; assay type: functional, organism-based, Hepacivirus hominis
Procedure, shortened: (§1)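 Transient cell-based phenotype assay of protease activity, using NS3/4A sequences cloned from plasma of HCV-infected patients. EC50s were determined.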

Pan troglodytes = test: AUC in chimpanzee at 10 mg/kg, po from 0 to 24 hrs by LC/MS/MS analysis; conditions: in vivo
Hepatitis C virus [2] = test: Antiviral activity against Hepatitis C virus containing NS3/4a ps37 sequence by transient cell-base protease activity; assay type: functional, organism-based, Hepacivirus hominis; procedure, shortened: as §1
Hepatitis C virus [3] = test: Antiviral activity against Hepatitis C virus genotype 2a infected in […] cell by cell-based HCV replicon assay in presence of 10% fetal bovine serum; assay type: functional, organism-based, Hepacivirus hominis
Procathepsin L = Procathepsin L (Homo sapiens, UniProt P07711); test: Inhibition of human Cathepsin L
Chain of Procathepsin L (P07711 whole entry): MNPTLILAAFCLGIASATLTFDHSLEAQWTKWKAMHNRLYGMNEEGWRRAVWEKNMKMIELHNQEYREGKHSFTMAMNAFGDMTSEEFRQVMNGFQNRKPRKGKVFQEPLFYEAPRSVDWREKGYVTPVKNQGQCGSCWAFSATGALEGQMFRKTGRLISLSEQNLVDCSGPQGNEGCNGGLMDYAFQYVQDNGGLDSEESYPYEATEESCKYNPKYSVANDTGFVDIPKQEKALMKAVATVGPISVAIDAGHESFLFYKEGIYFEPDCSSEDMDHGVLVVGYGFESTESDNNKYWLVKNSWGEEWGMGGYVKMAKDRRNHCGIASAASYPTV

[4] = AUC (0-24 hrs) in chimpanzee at 10 mg/kg, po by LC/MS/MS analysis; assay type: ADME, organism-based, Pan troglodytes; set-up: time < 24 hr, dose 10 mg/kg, route oral; conditions: plasma
Procedure, shortened: (§2)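 Two HCV-uninfected chimpanzees (about 57 and 52 kg) drank the dose voluntarily in a chocolate milk vehicle (0.67 ml/kg). EDTA plasma was stored at −70°C and quantified by LC/MS/MS after protein precipitation.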

[5] = Cmax in dog at 5 mg/kg, po by LC/MS/MS analysis; assay type: ADME, organism-based, Canis lupus familiaris; set-up: dose 5 mg/kg, route oral; conditions: in vivo
Procedure, shortened: (§3)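 Dosed orally as a solution in polyethylene glycol 400 (2.0 ml/kg), with n = 3. EDTA plasma was centrifuged off and held at −70°C. Drug levels were determined by LC/MS/MS following protein precipitation.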

Cathepsin L2 = biological target: T1, Cathepsin L2 (Homo sapiens, UniProt O60911); test: Inhibition of human Cathepsin V
T1 sequence (O60911 whole entry): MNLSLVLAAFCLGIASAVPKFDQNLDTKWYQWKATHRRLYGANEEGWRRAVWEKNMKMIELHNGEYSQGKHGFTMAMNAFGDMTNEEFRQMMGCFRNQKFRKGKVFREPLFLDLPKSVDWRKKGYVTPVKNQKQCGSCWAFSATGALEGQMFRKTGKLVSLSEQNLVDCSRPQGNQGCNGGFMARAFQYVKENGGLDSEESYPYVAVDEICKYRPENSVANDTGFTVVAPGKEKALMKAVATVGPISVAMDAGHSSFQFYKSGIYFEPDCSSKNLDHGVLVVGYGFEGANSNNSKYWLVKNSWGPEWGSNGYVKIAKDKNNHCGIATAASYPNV

[6] = AUC (0-24 hrs) in rhesus monkey at 2 mg/kg, iv by LC/MS/MS analysis; assay type: ADME, organism-based, Macaca mulatta; set-up: time < 24 hr, dose 2 mg/kg, route intravenous; conditions: plasma
Procedure, shortened: (§4)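 Fasted animals received an intravenous bolus in DMSO at 1.0 ml/kg (rat), 0.1 ml/kg (dog) or 0.1 ml/kg (rhesus), with n = 3. Blood was drawn into EDTA tubes, and plasma was separated by centrifugation and stored at −70°C. Drug was quantified by LC/MS/MS after protein precipitation.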

[7] = Inhibition of Hepatitis C virus genotype 2a NS3/4A protease activity; set-up: species or system Hepatitis C virus subtype 2a
Procedure, shortened: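 Recombinant NS3/4A protease was expressed in and purified from E. coli. Inhibition was measured by a time-resolved, internally quenched fluorescence assay at low enzyme concentration. Kis were reported.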

[8] = AUC (0-24 hrs) in rat at 2 mg/kg, iv by LC/MS/MS analysis; assay type: ADME, organism-based; set-up: time < 24 hr, dose 2 mg/kg, route intravenous; conditions: plasma; procedure, shortened: as §4
Hepatitis C virus [9] = test: Antiviral activity against Hepatitis C virus containing NS3/A156T protease mutant activity by TaqMan-based assay; assay type: functional, organism-based, Hepacivirus hominis
Procedure, shortened: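 Panel of stable HCV replicon cell lines carrying NS3 protease mutations. Replicon RNA read out by a TaqMan-based assay, and EC50 values determined.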

[10] = AUC (0-24 hrs) in dog at 5 mg/kg, po by LC/MS/MS analysis; assay type: ADME, organism-based, Canis lupus familiaris; set-up: time < 24 hr, dose 5 mg/kg, route oral; conditions: plasma; procedure, shortened: as §3
Cathepsin S = Cathepsin S (Homo sapiens, UniProt P25774); test: Inhibition of human Cathepsin S
Chain of Cathepsin S (P25774 whole entry): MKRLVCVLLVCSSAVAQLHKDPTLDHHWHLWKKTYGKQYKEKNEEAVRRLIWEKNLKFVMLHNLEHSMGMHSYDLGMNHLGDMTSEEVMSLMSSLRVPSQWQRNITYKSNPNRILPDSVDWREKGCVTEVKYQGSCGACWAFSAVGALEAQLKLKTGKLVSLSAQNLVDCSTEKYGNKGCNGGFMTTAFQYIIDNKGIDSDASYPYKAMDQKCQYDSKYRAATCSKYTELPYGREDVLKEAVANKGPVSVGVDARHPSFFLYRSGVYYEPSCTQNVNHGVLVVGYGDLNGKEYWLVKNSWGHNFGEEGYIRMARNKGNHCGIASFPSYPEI

[11] = biological target: Chymotrypsin-like elastase family member 1 (Homo sapiens, UniProt Q9UNI1); test: Inhibition of human Pancreatic elastase 1
Chain of Chymotrypsin-like elastase family member 1 (Q9UNI1 whole entry): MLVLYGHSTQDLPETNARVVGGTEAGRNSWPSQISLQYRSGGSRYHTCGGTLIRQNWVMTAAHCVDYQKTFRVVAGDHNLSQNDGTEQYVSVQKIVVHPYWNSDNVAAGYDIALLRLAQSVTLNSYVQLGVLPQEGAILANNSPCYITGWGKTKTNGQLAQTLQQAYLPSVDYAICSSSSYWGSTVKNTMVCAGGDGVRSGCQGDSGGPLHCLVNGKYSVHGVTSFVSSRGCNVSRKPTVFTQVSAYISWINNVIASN

[12] = Plasma clearance in rhesus monkey at 2 mg/kg, iv by LC/MS/MS analysis; assay type: ADME, organism-based, Macaca mulatta; set-up: dose 2 mg/kg, route intravenous
Procedure, shortened: (§5)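 Fasted animals received an IV bolus in DMSO at 1.0 ml/kg for rats and 0.1 ml/kg for dogs and rhesus monkeys, at 2 mg/kg; n = 3 per species. Blood was drawn into EDTA tubes at set times, and plasma was separated by centrifugation and stored at −70°C. Drug was quantified by LC/MS/MS after protein precipitation.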

[13] = Half life in dog at 2 mg/kg, iv by LC/MS/MS analysis; assay type: ADME, organism-based, Canis lupus familiaris; set-up: dose 2 mg/kg, route intravenous; conditions: in vivo; procedure, shortened: as §4
[14] = AUC (0-24 hrs) in rhesus monkey at 5 mg/kg, po by LC/MS/MS analysis; assay type: ADME, organism-based, Macaca mulatta; set-up: time < 24 hr, dose 5 mg/kg, route oral; conditions: plasma; procedure, shortened: as §3
[15] = Cmax in Chimpanzee at 10 mg/kg, po by LC/MS/MS analysis; assay type: ADME, organism-based, Pan troglodytes; set-up: dose 10 mg/kg, route oral; conditions: in vivo; procedure, shortened: as §2
Hepatitis C virus [16] = test: Antiviral activity against Hepatitis C virus containing NS3/4a ps30 sequence by transient cell-base protease activity; assay type: functional, organism-based, Hepacivirus hominis; procedure, shortened: as §1
[17] = Plasma clearance in rat at 2 mg/kg, iv by LC/MS/MS analysis; assay type: ADME, organism-based; set-up: dose 2 mg/kg, route intravenous; procedure, shortened: as §5
Cathepsin K = biological target: T2, Cathepsin K (Homo sapiens, UniProt P43235); test: Inhibition of human Cathepsin K
T2 sequence (P43235 whole entry): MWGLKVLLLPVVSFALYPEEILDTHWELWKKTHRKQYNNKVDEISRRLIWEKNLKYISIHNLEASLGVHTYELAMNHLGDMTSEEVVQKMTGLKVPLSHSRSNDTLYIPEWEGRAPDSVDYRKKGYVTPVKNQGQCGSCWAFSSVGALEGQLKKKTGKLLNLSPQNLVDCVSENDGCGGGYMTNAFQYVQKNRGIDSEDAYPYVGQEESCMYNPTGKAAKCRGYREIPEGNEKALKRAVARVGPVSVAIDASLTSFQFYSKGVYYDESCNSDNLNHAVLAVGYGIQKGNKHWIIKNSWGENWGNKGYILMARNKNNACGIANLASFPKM

[18] = Cmax in rhesus monkey at 5 mg/kg, po by LC/MS/MS analysis; assay type: ADME, organism-based, Macaca mulatta; set-up: dose 5 mg/kg, route oral; conditions: in vivo; procedure, shortened: as §3
Serine protease 1 = Serine protease 1 (Homo sapiens, UniProt P07477); test: Inhibition of human Trypsin activity
Chain of Serine protease 1 (P07477 whole entry): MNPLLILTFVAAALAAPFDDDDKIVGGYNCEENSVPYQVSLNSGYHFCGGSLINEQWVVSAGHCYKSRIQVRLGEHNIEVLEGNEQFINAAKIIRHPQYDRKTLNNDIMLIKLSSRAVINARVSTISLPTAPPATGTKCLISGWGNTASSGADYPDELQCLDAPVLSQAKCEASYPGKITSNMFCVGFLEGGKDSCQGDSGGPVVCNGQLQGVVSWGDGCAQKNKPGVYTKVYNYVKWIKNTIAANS

Cathepsin F = biological target: T3, Cathepsin F (Homo sapiens, UniProt Q9UBX1); test: Inhibition of human Cathepsin F
T3 sequence (Q9UBX1 whole entry): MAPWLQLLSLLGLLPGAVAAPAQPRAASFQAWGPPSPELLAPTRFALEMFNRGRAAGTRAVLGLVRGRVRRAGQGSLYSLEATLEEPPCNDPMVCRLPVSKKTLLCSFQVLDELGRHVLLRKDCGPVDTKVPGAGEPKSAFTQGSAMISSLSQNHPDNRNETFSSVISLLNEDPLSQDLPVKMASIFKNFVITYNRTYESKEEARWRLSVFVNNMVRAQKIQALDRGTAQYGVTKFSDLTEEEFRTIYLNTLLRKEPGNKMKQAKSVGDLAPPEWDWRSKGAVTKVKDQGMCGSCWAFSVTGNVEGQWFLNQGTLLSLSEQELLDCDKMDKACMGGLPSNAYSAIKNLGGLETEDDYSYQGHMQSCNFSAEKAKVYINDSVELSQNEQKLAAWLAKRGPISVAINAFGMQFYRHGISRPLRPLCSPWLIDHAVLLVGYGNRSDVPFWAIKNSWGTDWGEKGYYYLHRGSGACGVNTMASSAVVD

SMILES: CC[C@@H]1C[C@]1(NC(=O)[C@@H]1C[C@@H]2CN1C(=O)[C@H](C(C)(C)C)NC(=O)OCC(C)(C)CCCCc1cccc3c1CN(C3)C(=O)O2)C(=O)NS(=O)(=O)C1CC1 [VANIPREVIR]
- EC50 (Hepatitis C virus [1]): 19 nM
- AUC (Pan troglodytes): 5.2 µM·h
- EC50 (Hepatitis C virus [2]): 6.5 nM
- EC50 (Hepatitis C virus [3]): 15 nM
- IC50 (Procathepsin L): > 10000 nM
- AUC(0-t) at 24 h [4]: 5.2 µM·h
- Cmax [5]: 500 nM
- IC50 (Cathepsin L2): > 10000 nM
- AUC(0-t) at 24 h [6]: 2.5 µM·h
- Ki [7]: 1 nM
- AUC(0-t) at 24 h [8]: 0.6 µM·h
- EC50 (Hepatitis C virus [9]): 200 nM
- AUC(0-t) at 24 h [10]: 1.2 µM·h
- IC50 (Cathepsin S): > 10000 nM
- IC50 [11]: > 10000 nM
- clearance [12]: 18 mL/min/kg
- half-life [13]: 1.2 h
- AUC(0-t) at 24 h [14]: 0.05 µM·h
- Cmax [15]: 900 nM
- EC50 (Hepatitis C virus [16]): 27 nM
- clearance [17]: 74 mL/min/kg
- IC50 (Cathepsin K): > 10000 nM
- Cmax [18]: 10 nM
- IC50 (Serine protease 1): > 10000 nM
- IC50 (Cathepsin F): > 10000 nM
